INS promoter act: TRM-6 insulin promoter activation. AID 1296. hit rate 0.81% among 130,000. TRM-6 cells, insulin promoter eGFP reporter, imaging; plate-scaled: unstimulated 0, stimulated control 100. activation, % at 2 µM;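 active = activation at 2 µM above a set limit, confirmed on inspection of the cell images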;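 also: share of cells whose green reporter signal exceeds an intensity cutoff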
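Test system: human fetal islet-derived TRM-6 cells with tamoxifen-inducible insulin promoter–eGFP reporter; schedule: overnight tamoxifen, then two-day compound incubation at 37 °C; measured by: high-content imaging of fixed cells with Hoechst nuclear stain; evaluation: percent cells above green-intensity threshold, converted to percent activation versus plate controls; control set: stimulated and unstimulated wells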
Starred values were filed as active, the others as inactive; [ ] = another dose, or the depositor's remark. The full list was thinned out, with hits kept by preference.

SMILES | INS promoter act
Cc1ccc(S(=O)(=O)NC(Cc2cnc[nH]2)C(=O)O)cc1 (stereo unspecified) | 9.8
COc1ccc(-n2c(Cc3cccc([N+](=O)[O-])c3)nc3ccccc3c2=O)cc1 | 3.3
COc1ccc(C(C)=O)cc1CC(C(=O)c1ccccc1)N(C)C (stereo unspecified) | -5.9
O=C(Nc1ccc(Cl)cc1C(=O)c1ccccc1Cl)c1ccco1 | 230.0*
CCN1/C(=C\C=C\C2=[N+](CC)c3ccccc3C2(C)C)C(C)(C)c2ccccc21 | 257.1*[toxic and fluoresces]
Cc1ccc(Cc2c(C)nc3nc(SCC(=O)N4CCC5(CC4)OCCO5)nn3c2C)cc1 | 125.0*
CC(=O)N1N=C2C3CCN(CC3)C2C1c1cccc2ccccc12 (stereo unspecified) | 2.4
CC12CN3C(O)C(C)(C1)CC(C)(C2)C3O (stereo unspecified) | -9.1
c1ccc(-c2ccc(-c3n(-c4ccccn4)c4ccccc4[n+]3-c3ccccn3)cc2)cc1 | 0.0
O=C1NC(=O)C(CCc2ccncc2)(CCc2ccncc2)C(=O)N1Cc1ccc(F)cc1 | -7.7
CN(C)c1cccc2c(C#N)ccc(N(C)C)c12 | -86.7
Nc1ccc(Cl)cc1C(=O)c1ccccc1Cl | 433.3*
CCCCc1nc2ccccc2c(=O)n1-c1ccc(Cl)cc1[N+](=O)[O-] | -6.7
CN1CCN(/N=C/c2c(O)n(C)c(=O)n(C)c2=O)CC1 | -9.5
Brc1ccc(C2N3CCCN23)cc1 (stereo unspecified) | 508.3*
[O-][n+]1onc2c1CCC1N(O)CCC21O (stereo unspecified) | 231.4
CCn1c(O)c(C=Nc2cc(Cl)ccc2Cl)c(=O)n(CC)c1=O | -64.3
O=C(/C=C/C=C/c1ccccc1)CC1(O)C(=O)Nc2ccccc21 (stereo unspecified) | -2.3
Cc1ccccc1NC1(C#N)CCCCC1 | -9.1
COP(=O)(OC)C(NC(=O)/C=C/c1ccccc1)C(Cl)(Cl)Cl (stereo unspecified) | 2.9
CCCc1nc2ccc(Br)cc2c(=O)n1-c1ccc([N+](=O)[O-])c(C(F)(F)F)c1 | -8.8
CCN(CC)c1ccc(N=Cc2c(O)n(-c3cc(OC)ccc3OC)c(=O)[nH]c2=O)cc1 | 650.0*
CC12CN3CC(C)(CN(C1)C31CCOCC1)C2=O | -75.0
OC(CNC1CCCCC1)C(F)(F)F (stereo unspecified) | -7.0
Cc1ccc2c(c1)N(CCC(=O)N1CCC3(CC1)OCCO3)C(=O)CO2 | 7.7
Cc1nn(Cc2ccccc2)c(C)c1C(=O)OCC(=O)NC1CCS(=O)(=O)C1 (stereo unspecified) | 6.7
CCC(C)C12CN3CCN(CC(C)(C3)C1=O)C2 (stereo unspecified) | 2.8
Cc1ccc(CS(=O)(=O)CCC(=O)N2CCC3(CC2)OCCO3)cc1 | 8.6
Cc1cc(NC(=O)CCl)no1 | -6.7
CCCCOc1nc2ccccc2c(=O)n1-c1ccccc1 | 3.3

Screens deposited in PubChem by Columbia University Molecular Screening Center.
